What all share (format): ADME, organism-based, Macaca mulatta
Data set [1] is described as follows: Drug level in normal rhesus monkey thalamus assessed as standard uptake value at 96.3 MBq, iv after 1.5 mins by microPET. The note with it: in vivo, 0.025 h.
Data set [2] in a line: Drug level in normal rhesus monkey thalamus assessed as standard uptake value at 96.3 MBq, iv after 3.5 mins by microPET. The settings on record: in vivo.
The nature of data set [3]: Drug level in normal rhesus monkey thalamus assessed as standard uptake value at 96.3 MBq, iv after 14 mins by microPET. The settings on record: in vivo.
A short description of data set [4]: Drug level in normal rhesus monkey thalamus assessed as standard uptake value at 96.3 MBq, iv after 37.5 mins by microPET. The note with it: in vivo, 0.625 h.
The nature of data set [5]: Drug level in normal rhesus monkey thalamus assessed as standard uptake value at 96.3 MBq, iv after 42.5 mins by microPET. The note with it: in vivo.
The nature of data set [6]: Drug level in normal rhesus monkey thalamus assessed as standard uptake value at 96.3 MBq, iv after 65 mins by microPET. The settings on record: in vivo.
Data set [7] is described as follows: Drug level in normal rhesus monkey pons assessed as standard uptake value at 96.3 MBq, iv after 1.5 mins by microPET. The settings on record: in vivo, 0.025 h.
Data set [8] is described as follows: Drug level in normal rhesus monkey parietal cortex assessed as standard uptake value at 96.3 MBq, iv after 1.5 mins by microPET. The note with it: in vivo, 0.025 h.
A short description of data set [9]: Drug level in normal rhesus monkey frontal cortex assessed as standard uptake value at 96.3 MBq, iv after 32.5 mins by microPET. The note with it: in vivo.
The nature of data set [10]: Drug level in normal rhesus monkey pons assessed as standard uptake value at 81.2 MBq, iv after 175 mins by microPET. The note with it: in vivo.
The nature of data set [11]: Drug level in normal rhesus monkey parietal cortex assessed as standard uptake value at 81.2 MBq, iv after 22.5 mins by microPET. The note with it: in vivo, 0.375 h.
Data set [12] can be described thus: Drug level in normal rhesus monkey white matter assessed as standard uptake value at 81.2 MBq, iv after 85 mins by microPET. The settings on record: in vivo.
Data set [13] in a line: Drug level in normal rhesus monkey white matter assessed as standard uptake value at 81.2 MBq, iv after 155 mins by microPET. The settings on record: in vivo.
Data set [14] is described as follows: Drug level in normal rhesus monkey thalamus assessed as standard uptake value at 81.2 MBq, iv after 3.5 mins by microPET. The settings on record: in vivo.
A short description of data set [15]: Drug level in normal rhesus monkey thalamus assessed as standard uptake value at 81.2 MBq, iv after 17.5 mins by microPET. The note with it: in vivo.
The nature of data set [16]: Drug level in normal rhesus monkey cerebellum assessed as standard uptake value at 81.2 MBq, iv after 145 mins by microPET. The note with it: in vivo. The essentials:
(§1)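 One normal rhesus monkey, each tracer given iv via the vena saphena (81.2, 96.3 or 109.4 MBq), with 1 day between tracer injections. Dynamic brain μPET over 180 min used frames of 5 × 60 s, 5 × 120 s, 9 × 300 s and 12 × 600 s. Images were reconstructed by filtered back projection with a RAMP filter. Regional time-activity curves were expressed as SUV.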

Data set [17] can be described thus: Drug level in normal rhesus monkey cerebellum assessed as standard uptake value at 81.2 MBq, iv after 14 mins by microPET. The note with it: in vivo. The gist of the method: as §1
Data set [18] is described as follows: Drug level in normal rhesus monkey cerebellum assessed as standard uptake value at 152.9 MBq, iv after 27.5 mins by microPET. The settings on record: in vivo. The essentials:
(§2)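 Single normal rhesus monkey; tracer given iv via the vena saphena, 1 day apart from the other tracer injections. Dynamic μPET ran 90 min (5×60 s, 5×120 s, 9×300 s, 3×600 s). Images were reconstructed by filtered back projection with a RAMP filter. Regional time-activity curves were expressed as SUV.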

Data set [19] can be described thus: Drug level in normal rhesus monkey frontal cortex assessed as standard uptake value at 152.9 MBq, iv after 8 mins by microPET. The note with it: in vivo. The essentials:
as §2

Data set [20] in a line: Drug level in normal rhesus monkey frontal cortex assessed as standard uptake value at 152.9 MBq, iv after 85 mins by microPET. The note with it: in vivo. The gist of the method:
as §2

Data set [21] can be described thus: Drug level in normal rhesus monkey white matter assessed as standard uptake value at 152.9 MBq, iv after 4.5 mins by microPET. The note with it: in vivo, 0.075 h.
A short description of data set [22]: Drug level in normal rhesus monkey thalamus assessed as standard uptake value at 152.9 MBq, iv after 22.5 mins by microPET. The note with it: in vivo, 0.375 h.
Data set [23] can be described thus: Drug level in normal rhesus monkey thalamus assessed as standard uptake value at 152.9 MBq, iv after 57.5 mins by microPET. The settings on record: in vivo.
Data set [24] in a line: Drug level in normal rhesus monkey pons assessed as standard uptake value at 152.9 MBq, iv after 1.5 mins by microPET. The note with it: in vivo, 0.025 h.
Data set [25] in a line: Drug level in normal rhesus monkey pons assessed as standard uptake value at 152.9 MBq, iv after 6 mins by microPET. The note with it: in vivo, 0.1 h.
A short description of data set [26]: Drug level in normal rhesus monkey pons assessed as standard uptake value at 152.9 MBq, iv after 12 mins by microPET. The note with it: in vivo, 0.2 h.
Data set [27] in a line: Drug level in normal rhesus monkey pons assessed as standard uptake value at 152.9 MBq, iv after 14 mins by microPET. The note with it: in vivo.
Data set [28] in a line: Drug level in normal rhesus monkey parietal cortex assessed as standard uptake value at 152.9 MBq, iv after 10 mins by microPET. The note with it: in vivo.
Data set [29] in a line: Drug level in normal rhesus monkey parietal cortex assessed as standard uptake value at 152.9 MBq, iv after 65 mins by microPET. The note with it: in vivo.
The nature of data set [30]: Drug level in normal rhesus monkey pons assessed as standard uptake value at 109.4 MBq, iv after 87 mins by microPET. The note with it: in vivo, 1.45 h.
The nature of data set [31]: Drug level in normal rhesus monkey cerebellum assessed as standard uptake value at 109.4 MBq, iv after 81 mins by microPET. The settings on record: in vivo, 1.35 h.
A short description of data set [32]: Drug level in normal rhesus monkey white matter assessed as standard uptake value at 109.4 MBq, iv after 117 mins by microPET. The note with it: in vivo, 1.95 h.
Data set [33] is described as follows: Drug level in normal rhesus monkey thalamus assessed as standard uptake value at 109.4 MBq, iv after 22.5 mins by microPET. The note with it: in vivo, 0.375 h.
Data set [34] can be described thus: Drug level in normal rhesus monkey thalamus assessed as standard uptake value at 109.4 MBq, iv after 32.5 mins by microPET. The note with it: in vivo.
Data set [35] can be described thus: Drug level in normal rhesus monkey cerebellum assessed as standard uptake value at 109.4 MBq, iv after 0.625 mins by microPET. The settings on record: in vivo, 38 s.
Data set [36] is described as follows: Drug level in normal rhesus monkey cerebellum assessed as standard uptake value at 109.4 MBq, iv after 4.5 mins by microPET. The settings on record: in vivo, 0.075 h. The gist of the method:
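Single normal rhesus monkey; each tracer given iv via the vena saphena, with 1 day between tracer injections. Dynamic μPET ran 180 min (5×60 s, 5×120 s, 9×300 s, 12×600 s). Images were reconstructed by filtered back projection with a RAMP filter. Regional time-activity curves were expressed as SUV.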

Data set [37] is described as follows: Drug level in normal rhesus monkey white matter assessed as standard uptake value at 109.4 MBq, iv after 3.5 mins by microPET. The note with it: in vivo.
Data set [38] in a line: Drug level in normal rhesus monkey white matter assessed as standard uptake value at 109.4 MBq, iv after 4.5 mins by microPET. The note with it: in vivo, 0.075 h.
Data set [39] can be described thus: Drug level in normal rhesus monkey white matter assessed as standard uptake value at 109.4 MBq, iv after 9.5 mins by microPET. The settings on record: in vivo.

For `CN(C)c1ccc2nc(-c3ccc([18F])cc3)sc2c1`, the SUV was 1.55 in data set [1]; 2 in [2]; 2.33 in [3]; 2.33 in [4]; 2.46 in [5]; 2.21 in data set [6]. Moreover, the SUV in data set [7] came to 0.8; in data set [8], 1.7; in data set [9], 2.14.
`CNc1ccc2nc(-c3ccc([18F])cc3)sc2c1`: the SUV in data set [10] came to 5.471; in data set [11] it was 4.538; in data set [12] it was 3.871; in [13] it was 4.236; in [14], 3.83; in [15], 5.379. The SUV came out at 1.602 in [16] and 2.614 in data set [17].
As to `[11CH3]Nc1ccc(-c2nc3ccc(O)cc3s2)cc1` [PITTSBURGH COMPOUND B], the SUV in [18] is given as 1.258; in data set [19] it was 2.29; in data set [20], 0.625; in data set [21], 1.334; in data set [22], 1.903; in data set [23], 0.88. Moreover, the SUV was determined as 0.447 in data set [24]; 2.044 in [25]; 2.117 in [26]; 2.04 in data set [27]; 2.18 in data set [28]; 0.69 in data set [29].
For the molecule `Nc1ccc2nc(-c3ccc([18F])cc3)sc2c1`, the SUV in data set [30] is 4.84; in [31], 2.87; in data set [32], 3.71; in [33], 5.55; in data set [34], 5.59; in data set [35], 2.19. The SUV in data set [36] was determined as 6.13; in data set [37], 2.22; in data set [38], 2.62; in [39], 2.99.
